How the values were obtained:
[1] = biological target: T1, Integrin alpha-IIb/beta-3 (Homo sapiens, UniProt P05106+P08514); assay: Antagonist activity at GP2b/GP3a receptor in human platelet rich plasma assessed as inhibition of ADP-induced platelet aggregation at 50 uM preincubated for 1 min followed by ADP addition by aggregometric method relative to control
How it was run: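 Human PRP from apheresis platelets, PPP from centrifugation at 3000r/min for 10 min used as reference. Compound in saline or 0.2% aqueous DMSO added to PRP, incubated 1 min, then ADP 20 μM (per table footnotes; methods list 10 μM) added. Light transmission aggregometry at 37°C, maximal aggregation vs PPP. Inhibition relative to control aggregation ratio. IC50 from at least four concentrations.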

[2] = biological target: T1, Integrin alpha-IIb/beta-3; assay: Displacement of fibrinogen from human platelet GP2b/GP3a receptor after 2 hrs by ELISA
How it was run: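 Plates coated overnight at 4°C with fibrinogen 10 µg/ml in 0.1 M carbonate pH 9.5, blocked with 1% BSA. Purified human platelet GPIIb/IIIa (20 µg/ml) added with samples for 2 h in Tris/NaCl/CaCl2/Tween buffer pH 7.5. Bound receptor detected with anti-β3 antibody (1 h, 37°C) and alkaline phosphatase conjugate with pNPP, A405. BSA-only wells subtracted. Triplicate.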

Mus musculus [3] = assay: Toxicity in ICR mouse assessed as bleeding time at 3 mg/kg, iv administered 30 mins prior to test by tail transection method; format: organism-based; settings: in vivo, 0.5 h
How it was run: (§1)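 ICR mice dosed 30 min before test, saline as control. Anesthetized with 5% chloral hydrate i.p., kept at 37°C on a heating pad. 3-mm tail tip cut off and tail immersed in 37°C saline. Time until bleeding stopped for more than 5 s recorded, accumulated within 20 min. n=6.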

Mus musculus [4] = assay: Toxicity in ICR mouse assessed as bleeding time at 15 mg/kg, iv administered 30 mins prior to test by tail transection method; format: organism-based; settings: in vivo, 0.5 h; how it was run: as §1
Mus musculus [5] = assay: Toxicity in ICR mouse assessed as bleeding time at 30 mg/kg, iv administered 30 mins prior to test by tail transection method; format: organism-based; settings: in vivo, 0.5 h; how it was run: as §1
Rattus norvegicus [6] = assay: Anti-thrombotic activity in iv dosed Sprague-Dawley rat arterio-venous shunt thrombosis model assessed as reduction in thrombus weight pretreated for 15 mins followed by arteriovenous shunt thrombosis induction measured after 20 mins; format: functional, organism-based
How it was run: (§2)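 SD rats of both sexes, 180~220 g, dosed by tail vein injection. After 15 min, anesthetized with 10% chloral hydrate (3 ml/kg i.p.). Shunt catheter placed between left jugular vein and right common carotid artery, opened 20 min. Thrombus dried at 60°C for 20 min and weighed without the thread. n=6.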

Rattus norvegicus [7] = assay: Anti-thrombotic activity in Sprague-Dawley rat arterio-venous shunt thrombosis model assessed as reduction in thrombus weight at 10 mg/kg, iv pretreated for 15 mins followed by arteriovenous shunt thrombosis induction measured after 20 mins relative to control; format: functional; set-up: scale not given: the % may be the effect or the level left; how it was run: as §2

Row | inhibition [1] | Compound | further results
1 | 38.1% | O=C(O)C(Cc1c[nH]c2ccc(OCCCCC3CCNCC3)cc12)NS(=O)(=O)c1ccc(Br)cc1 (stereo not drawn) | –
2 | > 99.5% | N=C(N)c1ccc(COc2ccc3cc(CC(NS(=O)(=O)c4ccccc4)C(=O)O)ccc3c2)cc1 (racemic) | IC50 [2]: 1330 nM; inhibition [2]: Dose-dependent effect
3 | – | Cl.O=C(O)C(Cc1ccc2cc(OCCCN3CCNCC3)ccc2c1)NS(=O)(=O)c1ccccc1 (racemic) | IC50 [2]: 80 nM; inhibition [2]: Dose-dependent effect; Time (Mus musculus [3]): 6.72 min; Time (Mus musculus [4]): 8.63 min; Time (Mus musculus [5]): 9.28 min; Activity (Rattus norvegicus [6]): Dose-dependent effect; Activity (Rattus norvegicus [7]): 40%
4 | > 99.5% | CCCC(=O)NC(Cc1ccc2cc(OCc3ccc(C(=N)N)cc3)ccc2c1)C(=O)O (racemic) | –
5 | > 99.5% | CCCCS(=O)(=O)NC(Cc1ccc2cc(OCc3ccc(C(=N)N)cc3)ccc2c1)C(=O)O (racemic) | –
6 | 32.4% | COc1ccc(C(=O)NC(Cc2ccc3cc(OCc4ccc(C(=N)N)cc4)ccc3c2)C(=O)O)cc1 (racemic) | –
7 | 21.5% | COc1ccc(S(=O)(=O)NC(Cc2ccc3cc(OCc4ccc(C(=N)N)cc4)ccc3c2)C(=O)O)cc1 (racemic) | –
8 | > 99.5% | Cc1ccc(S(=O)(=O)NC(Cc2ccc3cc(OCc4ccc(C(=N)N)cc4)ccc3c2)C(=O)O)cc1 (racemic) | –
9 | 23.3% | N=C(N)c1ccc(COc2ccc3cc(CC(NC(=O)c4ccc(F)cc4)C(=O)O)ccc3c2)cc1 (racemic) | –
10 | > 99.5% | N=C(N)c1ccc(COc2ccc3cc(CC(NC(=O)c4ccc([N+](=O)[O-])cc4)C(=O)O)ccc3c2)cc1 (racemic) | –
11 | 49.7% | N=C(N)c1ccc(COc2ccc3cc(CC(NC(=O)c4cccc(F)c4)C(=O)O)ccc3c2)cc1 (racemic) | –
12 | 49.4% | N=C(N)c1ccc(COc2ccc3cc(CC(NC(=O)c4ccccc4)C(=O)O)ccc3c2)cc1 (racemic) | –
13 | 50.2% | N=C(N)c1ccc(COc2ccc3cc(CC(NS(=O)(=O)c4ccc(Br)cc4)C(=O)O)ccc3c2)cc1 (racemic) | –
14 | 62.9% | N=C(N)c1ccc(COc2ccc3cc(CC(NS(=O)(=O)c4ccc([N+](=O)[O-])cc4)C(=O)O)ccc3c2)cc1 (racemic) | –
15 | < 5% | O=C(O)C(Cc1ccc2cc(OCC3CCNCC3)ccc2c1)NS(=O)(=O)c1ccc(Br)cc1 (racemic) | –
16 | < 5% | O=C(O)C(Cc1ccc2cc(OCCC3CCNCC3)ccc2c1)NS(=O)(=O)c1ccc(Br)cc1 (racemic) | –
17 | < 5% | O=C(O)C(Cc1ccc2cc(OCCCC3CCNCC3)ccc2c1)NS(=O)(=O)c1ccc(Br)cc1 (racemic) | –
18 | 91.2% | O=C(O)C(Cc1ccc2cc(OCCCCN3CCNCC3)ccc2c1)NS(=O)(=O)c1ccc(Br)cc1 (racemic) | –
19 | 99.1% | O=C(O)C(Cc1ccc2cc(OCCCN3CCNCC3)ccc2c1)NS(=O)(=O)c1ccc(Br)cc1 (racemic) | –
20 | 97.3% | O=C(O)C(Cc1ccc2cc(OCCN3CCNCC3)ccc2c1)NS(=O)(=O)c1ccc(Br)cc1 (racemic) | –
